Reference: ChEMBL document CHEMBL3763022, “Potent dual inhibitors of Plasmodium falciparum M1 and M17 aminopeptidases through optimization of S1 pocket interactions” (Eur J Med Chem, 2016)

What was measured:
[1] = Inhibition of recombinant Plasmodium falciparum M17 aminopeptidase using H-Leu-NHMec as substrate preincubated for 10 mins followed by addition of substrate by spectrofluorimetric analysis
Method in brief: (§1)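 E. coli-expressed enzymes, purified by Ni-NTA and size exclusion. Preincubation 10 min at 37°C with inhibitor: M1 in 100 mM Tris pH 8.0; M17 in 50 mM Tris pH 8.0, 2 mM CoCl2. Substrate H-Leu-NHMec kept below Km. Fluorescence ex 355/em 460 nm followed to steady-state velocity. Inhibitor range 500pM–500 μM. Ki from Dixon plots (1/V vs [I]).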

[2] = Inhibition of recombinant Plasmodium falciparum M1 aminopeptidase using H-Leu-NHMec as substrate preincubated for 10 mins followed by addition of substrate by spectrofluorimetric analysis; method in brief: as §1
[3] = system: Plasmodium falciparum; test: Antiparasitic activity against Plasmodium falciparum 3D7 assessed as growth inhibition after 72 hrs by DAPI staining-based confocal image analysis; format: functional, organism-based; conditions: 3D7, 72 h
Method in brief: (§2)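 Sorbitol-synchronised ring-stage parasites in human O+ erythrocytes at 2% parasitaemia, 0.3% haematocrit, incubated 72 h at 37 °C (5% CO2) with three-step log serial dilutions from 20 μM top, 0.4% DMSO final. Staining with DAPI/saponin/Triton X/EDTA in PBS, confocal imaging, parasite count.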

[4] = system: Plasmodium falciparum; test: Antiparasitic activity against chloroquine/quinine/pyrimethamine/sulfadoxine/NITD609-resistant Plasmodium falciparum Dd2 clone 2 assessed as growth inhibition after 72 hrs by DAPI staining-based confocal image analysis; format: functional, organism-based; conditions: Dd2, 72 h; method in brief: as §2
[5] = system: HEK293; test: Cytotoxicity against HEK293 cells assessed as cell viability after 72 hrs by resazurin assay; format: cell-based; conditions: human, hek293, 72 h
Method in brief: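 HEK293 cells in DMEM with 10% FCS, seeded at 2000 cells/well and left to adhere overnight. Compound dose response with top final 40 μM, 0.4% DMSO. Exposure 72 h at 37 °C, 5% CO2. Medium then replaced by 44 μM resazurin in serum-free DMEM for 4-6 h. Fluorescence read at ex/em 530/595 nm.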

[6] = system: Plasmodium falciparum; test: Antiparasitic activity against Plasmodium falciparum Dd2 assessed as growth inhibition after 72 hrs by DAPI staining-based confocal image analysis; format: functional, organism-based; conditions: Dd2, 72 h; method in brief: as §2

Row | SMILES | Ki [1] [µM] | Ki [2] [µM] | IC50 [3] [µM] | IC50 [4] [µM] | Activity [5] | IC50 [6] [µM]
1 | CC(C)(C)OC(=O)NC(C(=O)NO)c1ccc(-c2cccnc2)cc1 (configuration not stated) | 0.22 | 1.1 | – | – | – | –
2 | CC(C)(C)C(=O)NC(Cc1ccc(F)cc1)C(=O)NO (configuration not stated) | 0.037 | 63 | – | – | – | –
3 | CC(C)(C)C(=O)NC(C(=O)NO)c1ccc(-c2c(F)cc(F)cc2F)cc1 (configuration not stated) | 0.0025 | 5.9 | 0.125 | 0.45 | Non-toxic | 0.267
4 | CC(C)(C)OC(=O)NC(Cc1ccc(-c2ccccc2)cc1)C(=O)NO (configuration not stated) | 5.2 | > 500 | – | – | – | –
5 | Cn1cc(-c2ccc(CC(NC(=O)C(C)(C)C)C(=O)NO)cc2)cn1 (configuration not stated) | 0.74 | 39 | – | – | – | –
6 | CC(C)(C)C(=O)NC(C(=O)NO)c1ccc(-c2c(F)c(F)c(F)c(F)c2F)cc1 (configuration not stated) | 0.0084 | 1.8 | 0.13 | 0.408 | Non-toxic | 0.461
7 | CC(C)(C)C(=O)NC(C(=O)NO)c1ccc(-c2ccccc2)cc1 (configuration not stated) | 0.007 | 1.6 | 0.096 | 0.219 | Non-toxic | 0.19
8 | Cn1cc(-c2ccc(C(NC(=O)OC(C)(C)C)C(=O)NO)cc2)cn1 (configuration not stated) | 0.056 | 1.9 | 0.978 | – | Non-toxic | –
9 | CC(C)(C)OC(=O)NC(C(=O)NO)c1ccc(-c2ccccc2F)cc1 (configuration not stated) | 0.041 | 0.95 | 0.633 | – | Non-toxic | –
10 | CC(C)(C)OC(=O)NC(C(=O)NO)c1ccc(-c2ccc(/C(N)=N/O)cc2)cc1 (configuration not stated) | 0.018 | 0.4 | 0.334 | – | Non-toxic | –
11 | Cn1cc(-c2ccc(C(NC(=O)C(C)(C)C)C(=O)NO)cc2)cn1 (configuration not stated) | 0.0072 | 11 | – | – | – | –
12 | CC(C)(C)OC(=O)NC(C(=O)NO)c1ccc(-c2ccncc2)cc1 (configuration not stated) | 0.54 | 0.91 | – | – | – | –
13 | CC(C)(C)OC(=O)NC(C(=O)NO)c1ccc(-c2ccc(F)cc2)cc1 (configuration not stated) | 0.074 | 100 | – | – | – | –
14 | CC(C)(C)OC(=O)NC(Cc1ccc(Br)cc1)C(=O)NO (configuration not stated) | 7.7 | 39 | – | – | – | –
15 | CC(C)(C)OC(=O)NC(C(=O)NO)c1ccc(-c2cccc(F)c2)cc1 (configuration not stated) | 0.13 | 0.95 | – | – | – | –
16 | CC(C)(C)C(=O)NC(Cc1ccc(Br)cc1)C(=O)NO (configuration not stated) | 0.42 | 87 | – | – | – | –
17 | CC(C)(C)C(=O)NC(Cc1ccc(I)cc1)C(=O)NO (configuration not stated) | 0.016 | 15 | – | – | – | –
18 | CC(C)(C)C(=O)NC(C(=O)NO)c1ccc(Br)cc1 (configuration not stated) | 0.041 | 0.065 | 0.169 | 0.163 | Non-toxic | 0.194
19 | CC(C)(C)C(=O)NC(C(=O)NO)c1ccc(-c2ccc(F)c(F)c2)cc1 (configuration not stated) | 0.0064 | 1.4 | 0.139 | 0.195 | Non-toxic | 0.17
20 | CC(C)(C)C(=O)NC(C(=O)NO)c1ccc(-c2cc(F)cc(F)c2)cc1 (configuration not stated) | 0.092 | 0.58 | 0.144 | 0.232 | Non-toxic | 0.239
21 | CC(C)(C)C(=O)NC(Cc1ccc(-c2ccccc2)cc1)C(=O)NO (configuration not stated) | 0.65 | 27 | – | – | – | –
